Starred links: 1 amine or outer side, 2 acyl side, 3 side chain; linkers in the order of their positions; H or OH if unused. Positions of bridges follow the written chain, without caps; N, C: chain ends. Non-standard residues stand in square brackets, D forms with d. Residues, ends and D or L forms follow the SMILES beside them. Chains are numbered I, II in the order given. Actinocin(1to9) = Cc1c2oc3c(C)ccc(C(=O)[*:2])c3nc-2c(C(=O)[*:1])c(N)c1=O; NMeV = CN[C@H](C(=O)O)C(C)C; Sar = CNCC(=O)O

The test system of series [1] is Friend leukemia cells (Mus musculus). Kind of series: In vitro concentration required for growth inhibition of murine Friend leukemia cell. To be noted: read-out: ID50 (the source's name).
For series [2], the system named is Mus musculus. Kind of series: In vivo evaluation of antitumor activity on L1210 leukemia cells at the dose 15 mg/kg administered intraperitoneally 1 day after 10 e5 L1210 leukemia cells and Mean survival time. It counts as functional. To be noted: route intraperitoneal.
Series [3] has as its system Mus musculus. Kind of series: In vivo antitumor activity on L1210 leukemia cells at the dose 15 mg/kg administered intraperitoneally 1 day after 10 e5 L1210 leukemia cells and range of deaths. It counts as functional. As to conditions: route intraperitoneal.
Series [4] relates to Mus musculus. Description: In vivo evaluation of antitumor activity on L1210 leukemia cells at the dose 15 mg/kg administered intraperitoneally 1 day after 10 e5 L1210 leukemia cells and increase in life span. As to conditions: L1210, ip, 24 h, route intraperitoneal. It counts as functional.
Series [5] concerns Mus musculus. Description: In vivo acute toxicity (nonlethal dose) against mice by intraperitoneal administration. It counts as organism-based. To be noted: ip. In outline:
(§1)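 Mice (ICFW, C3H or B6D2 F1; 6-8 weeks; 22-24 g) in five groups of six. Drug dissolved in acidified saline (equimolar acetic acid) and given as a single ip or iv dose of 2, 5, 10, 25 or 50 mg/kg. Mortality observed over 30 days to set the lethal dose (LD100) and the highest nonlethal dose (LD0).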

In series [6] the test system is Mus musculus. Kind of series: In vivo acute toxicity (lethal dose) against mice by intraperitoneal administration. It counts as organism-based. As to conditions: ip. In short, it runs like this:
as §1

Series [7] has as its system Mus musculus. Kind of series: In vivo antitumor activity on L1210 leukemia cells at the dose 2.5 mg/kg administered intraperitoneally 1 day after 10 e5 L1210 leukemia cells and range of deaths. It counts as functional. As to conditions: route intraperitoneal.
Series [8] has as its system Mus musculus. Description: In vivo evaluation of antitumor activity on L1210 leukemia cells at the dose 2.5 mg/kg administered intraperitoneally 1 day after 10 e5 L1210 leukemia cells and increase in life span. It counts as functional. To be noted: L1210, ip, 24 h, route intraperitoneal.
The subject of series [9] is Mus musculus. Kind of series: In vivo leukemia cells at the dose 2.5 mg/kg administered intraperitoneally 1 day after 10 e5 L1210 leukemia cells and Mean survival time. It counts as functional. To be noted: route intraperitoneal.
In series [10] the test system is Nucleic Acid. Kind of series: B app constant towards DNA. It counts as nucleic-acid assay. To be noted: Bos taurus. In outline:
(§2)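 Association constants for DNA binding were derived from absorption changes of calf thymus DNA at 6 × 10^-7 M, expressed as mononucleotide concentration. The buffer was 50 mM Tris-HCl, pH 7.4, with 0.1 M NaCl.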

Series [11] deals with Nucleic Acid. Kind of series: Apparent association constant towards DNA at concentration of 10e-7/M. It counts as nucleic-acid assay. As to conditions: Bos taurus. In outline:
as §2

Series [12] has as its system Nucleic Acid. Kind of series: Apparent association constant towards DNA at concentration of 10e-7/M. It counts as nucleic-acid assay. To be noted: Bos taurus. In short, it runs like this: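 Apparent association constant from absorption changes of 6 × 10^-7 M calf thymus DNA (as mononucleotide concentration) in 50 mM Tris-HCl, pH 7.4, 0.1 M NaCl.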
The test system of series [13] is Mus musculus. Kind of series: In Vivo evaluation for the antitumor activity on grafted tumor friend cells at the dose 20 mg/kg and Increase in the life span was determined. It counts as functional. In outline: (§3)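 Friend tumor cells, 10^6, injected iv into syngeneic mice. Mice randomized in groups of 16. Drug dissolved in acidified saline (equimolar acetic acid) and given as a single iv dose 3 days after inoculation. Median survival time recorded. %ILS = (treated median survival − control median survival)/control median survival × 100.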

In series [14] the test system is Mus musculus. Kind of series: In Vivo antitumor activity on grafted tumor friend cells at the dose 5 mg/kg and decrease in intravenous 10 e 6 cells and median survival time was determined. It counts as functional. In outline: as §3
Series [15] relates to Mus musculus. Description: In vivo evaluation of antitumor activity on L1210 leukemia cells at the dose 15 mg/kg administered intraperitoneally 1 day after 10 e5 L1210 leukemia cells and increase in life span;(P<0.001). It counts as functional. As to conditions: L1210, ip, 24 h, route intraperitoneal.
Series [16] deals with Mus musculus. Kind of series: In vivo acute toxicity (nonlethal dose) against mice by intravenous administration. It counts as organism-based. In outline: as §1
In series [17] the test system is Mus musculus. Description: In vivo acute toxicity (lethal dose) against mice by intravenous administration. It counts as organism-based. In short, it runs like this:
as §1

Series [18] concerns Mus musculus. Kind of series: In vivo evaluation of antitumor activity on L1210 leukemia cells at the dose 5 mg/kg administered intraperitoneally 1 day after 10 e5 L1210 leukemia cells and Mean survival time. As to conditions: route intraperitoneal.
Series [19] deals with Mus musculus. Description: In vivo evaluation of antitumor activity on L1210 leukemia cells at the dose 10 mg/kg administered intraperitoneally 1 day after 10 e5 L1210 leukemia cells and Mean survival time. It counts as functional. As to conditions: route intraperitoneal.
Series [20] relates to Mus musculus. Kind of series: In vivo evaluation of antitumor activity on L1210 leukemia cells at the dose 10 mg/kg administered intraperitoneally 1 day after 10 e5 L1210 leukemia cells and increase in life span. It counts as functional. As to conditions: L1210, ip, 24 h, route intraperitoneal.
Series [21] has as its system Mus musculus. Description: In vivo antitumor activity on L1210 leukemia cells at the dose 10 mg/kg administered intraperitoneally 1 day after 10 e5 L1210 leukemia cells and range of deaths. It counts as functional. As to conditions: route intraperitoneal.

Regarding `COc1ccc2[nH]c3c(C)c4cc[n+](C)c(Nc5ccccc5)c4cc3c2c1`, in series [1], the IC50 was 5000 nM.

In series [2], `COc1ccc2[nH]c3c(C)c4ccnc(NCCCN(C)C)c4c(C)c3c2c1` had an MST of 15.3 days. The Range of deaths in series [3] stood at 18 days. For the same compound, the increase in life span (ILS) (commonly the gain in survival time of treated over control animals, in per cent) at 15 mg/kg in [4] is 33.3%. Besides, the LD0 in [5] came to 15 mg/kg. Moreover, the LD100 in series [6] amounted to 30 mg/kg. In series [1], the IC50 worked out at 300 nM.

Consider `Cc1c2ccnc(NCCN(C)C)c2cc2c1[nH]c1ccc(O)cc12`, for which, in [7], the Range of deaths was 20 days. In [8], this compound gave an ILS at 2.5 mg/kg of 26%. Besides, the MST in series [9] was 16 days. For the same compound, in series [5], the LD0 was 2.5 mg/kg. In addition, the LD100 in [6] turned out to be 5 mg/kg. For the same compound, the IC50 in series [1] was determined as 30 nM.

Take `CCN(CC)CCCNc1nccc2c(C)c3[nH]c4ccc(OCc5ccccc5)cc4c3cc12`: the IC50 in series [1] was 2000 nM.

As to `CCN(CC)CCCNc1nccc2c(C)c3[nH]c4ccc(OCc5ccccc5)cc4c3c(C)c12`, the IC50 in [1] turned out to be 1000 nM.

The compound `COc1ccc2[nH]c3c(C)c4ccnc(NCCCCN)c4cc3c2c1` showed a Bapp in series [10] of 0.13. Besides, the K app in series [11] came out at 4e+07 M⁻¹. Besides, the IC50 in series [1] was found to be 5000 nM.

As for `COc1ccc2[nH]c3c(C)c4ccnc(N5CCCCC5)c4cc3c2c1`, the IC50 in series [1] was found to be 30000 nM.

With `CCN(CC)CCCNc1nccc2c(C)c3[nH]c4ccc(O)cc4c3cc12`, the Bapp in [10] was 0.11. In addition, the K app in series [12] was determined as 3.7e+07 M⁻¹. Moreover, the increase in lifespan (ILS) at 20 mg/kg in [13] was 29.4%. Moreover, the MST in [14] was 11 days; in series [18], 16 days. Besides, the Range of deaths in series [3] was 18 days. Moreover, in series [15], the ILS at 15 mg/kg is 49.5%. Moreover, the LD0 in series [16] and in series [5] was 5 mg/kg in each case. Also, the LD100 in series [17] and in series [6] was 15 mg/kg in each case. The IC50 in series [1] stood at 20 nM.

`COc1ccc2[nH]c3c(C)c4ccnc(NCCCCCCN)c4cc3c2c1` came in with a Bapp in series [10] of 0.11. Moreover, in [11], the K app was determined as 3.5e+07 M⁻¹. The IC50 in series [1] stood at 800 nM.

Compound `COc1ccc2[nH]c3c(C)c4ccnc(NCCCCCN)c4cc3c2c1` showed a Bapp in [10] of 0.15. The K app in [11] was found to be 4.5e+07 M⁻¹. In addition, in [1], the IC50 is 500 nM.

On to `COc1ccc2[nH]c3c(C)c4ccnc(NCCCN)c4c(C)c3c2c1`, for which, in [19], the MST came out at 12.2 days. This compound also gave an ILS at 10 mg/kg in series [20] of 14%. This compound returned a Range of deaths in [21] of 14 days. Also, the LD0 in [5] was 10 mg/kg. For the same compound, in series [6], the LD100 is 20 mg/kg. Further, the IC50 in series [1] was found to be 100 nM.

As to `Cc1c2oc3c(C)ccc(C(=O)N[C@@H]4C(=O)N[C@H](C(C)C)C(=O)N5CCC[C@H]5C(=O)N(C)CC(=O)N(C)[C@@H](C(C)C)C(=O)O[C@@H]4C)c3nc-2c(C(=O)N[C@@H]2C(=O)N[C@H](C(C)C)C(=O)N3CCC[C@H]3C(=O)N(C)CC(=O)N(C)[C@@H](C(C)C)C(=O)O[C@@H]2C)c(N)c1=O` [DACTINOMYCIN] (I: T[dV]P[Sar][NMeV] / II: T[dV]P[Sar][NMeV]; ester I:1-I:C, II:1-II:C; linker I:N-II:N via Actinocin(1to9)), in series [1], the IC50 was 1 nM.

Turning to `CCN(CC)CCCC(C)Nc1nccc2c(C)c3[nH]c4ccc(OC)cc4c3cc12` (stereo not given), the MST in series [2] turned out to be 12.5 days. In series [3], this compound yielded a Range of deaths of 14 days. Also, the increase in life span (ILS) at 15 mg/kg in series [4] was 8.7%. In [5], the LD0 worked out at 1.5 mg/kg. The compound also gave an LD100 in [6] of 30 mg/kg. Further, the IC50 in series [1] turned out to be 500 nM.

Values taken from ChEMBL document CHEMBL1121556, “Structure-activity relationships in a series of newly synthesized 1-amino-substituted ellipticine derivatives” (J Med Chem, 1980).
